Autophagy HCS = alters autophagy in cells. MEF GFP-LC3 puncta imaging; test concentration mostly 10 µM. calls only at 10 µM (by protocol). hit rate 0.98% among 190,000. AID 463193;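 active = percentage of spot-positive cells more than 3 SD above its plate mean, without a fluorescence outlier flag or 80% toxicity; inconclusive = no clear call, values can overlap the other calls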;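 also: spot-positive cell cutoff set from DMSO-treated cells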
KCC2 mod = modulators of human KCC2 chloride dependent transport; KCC2 cells, thallium flux FluoZin-2 fluorescence; B-score of Tl+ flux slope (higher = more flux/activation; lower = inhibition) at 10 µM; hit rate 2.2% among 190,000; AID 1456;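 active = thallium flux slope and its plate-corrected score both differing from the plate sample mean at a set confidence after two filtering rounds, in either direction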;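 also: slope of fluorescence scaled to starting intensity during 10 to 20 s after thallium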
DTT redox prof = compounds producing H2O2 with reducing agent – biochemical, NIH compound library profiling, artefact control for MLSCN library redox annotation, primary screen. DTT-dependent redox cycling H2O2, phenol red/HRP absorbance; 100% = 100 µM peroxide control, 0% = buffer. activation, % at 10 µM. hit rate 0.03% among 200,000. AID 878;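 active = activation of at least 50% relative to the plate's high and low controls in the primary single-dose screen; inactive = activation below 50%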;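 also: compound incubated with DTT at 0.8 mM final as the reducing agent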
ROMK primary = modulators of human ROMK potassium channel | Tet-inducible ROMK, thallium flux fluorescence; actives lie on both sides | B-score at 10 µM | hit rate 2% among 130,000 | AID 1918;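 active = signal ratio slope over the read window, or its plate-corrected B-score, at least 3 SD from the plate mean, either direction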;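 also: B-score of the F/F0 ratio slope over 7 to 12 s after thallium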
Target sequence (P48048 whole entry, looked up): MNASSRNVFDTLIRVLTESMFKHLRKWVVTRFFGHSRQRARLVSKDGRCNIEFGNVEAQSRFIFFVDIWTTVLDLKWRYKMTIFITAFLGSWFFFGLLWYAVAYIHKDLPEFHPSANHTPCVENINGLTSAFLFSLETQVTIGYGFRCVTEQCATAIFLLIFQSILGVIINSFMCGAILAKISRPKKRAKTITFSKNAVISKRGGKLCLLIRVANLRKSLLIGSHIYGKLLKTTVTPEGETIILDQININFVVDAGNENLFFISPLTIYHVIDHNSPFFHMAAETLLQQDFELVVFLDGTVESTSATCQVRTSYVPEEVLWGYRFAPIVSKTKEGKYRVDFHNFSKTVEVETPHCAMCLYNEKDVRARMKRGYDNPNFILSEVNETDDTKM
Dynein transport = blocks dynein driven cargo transport along microtubules. 3617.4 mouse cells, GR-EGFP nuclear translocation imaging; test concentration mostly 20 µM; stimulated with dexamethasone, 1 µM; hits give low values. z-score, hits read low. hit rate 0.47% among 220,000. AID 1381;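 active = plate z-score of nuclear minus cytoplasmic receptor signal below a set negative limit, without overly bright fluorescence or cell loss, cut at about -3.5 in these data, passing the limit was not always enough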;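 also: z-score of nuclear minus cytoplasmic ring GR-EGFP intensity difference per well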
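Buffer or medium: tet-free, stripped-serum medium; reagent: dexamethasone at 1.0 µM final, 30 min; incubation: 48 h induction, 1 h compound, 30 min dex at 37 °C; measured by: formaldehyde fixation, Hoechst nuclear stain, 10x automated fluorescence imaging; read-out: nuclear-to-cytoplasmic GR-EGFP distribution per well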
KCC2 secondary = KCC2 (human) modulation, secondary assay; HEK293-KCC2, thallium flux, FluoZin2 fluorescence; hits give high values; shares compounds with KCC2 mod; AID 1713; normalised thallium flux (F/F0 slope) at 10 µM; hit rate 15% among 3,700;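 active = thallium flux slope above the same plate's solvent-only control mean plus 3 SD; inconclusive = the two replicate wells disagree; inactive = no significant difference from solvent-only control wells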
KCC2 bumet counter = bumetanide-insensitive thallium flux in KCC2 cells with ouabain, counter-screen | shares compounds with KCC2 mod | HEK293-KCC2 + bumetanide/ouabain, thallium flux FluoZin2; hits give high values | normalized thallium flux at 10 µM | hit rate 49% among 3,700;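 active = thallium entry rate above the same plate's blocked-transporter control wells by more than 3 SD; inconclusive = the two repeat wells disagree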;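 also: raw slope of fluorescence over initial fluorescence between 10 and 20 s after thallium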
KCC2 secondary2 = confirmation of human KCC2 transport modulators. shares compounds with KCC2 mod. HEK293-KCC2, thallium flux FluoZin2 fluorescence; actives lie on both sides; F/F0 rise rate, 10–20 s post-thallium. hit rate 23% among 3,700. normalized thallium flux at 10 µM;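 active = thallium flux slope more than 3 SD above or below the plate's solvent-only control mean, mostly below; inconclusive = the two repeat wells disagreed; inactive = no significant shift from solvent-only controls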;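 also: raw slope with 0.1% DMSO as baseline and bumetanide as block control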
HEK counter1 = parental HEK flux effect, counter-screen | thallium flux rate (normalised fluorescence) at 10 µM | hit rate 46% among 3,700 | HEK293 parental cells, thallium flux FluoZin2, ouabain; baseline-ratio fluorescence slope, 10–20 s after thallium | shares compounds with KCC2 mod;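 active = thallium flux rate significantly above the same plate's solvent-only control wells, beyond their mean plus 3 SD; inconclusive = the two replicate wells gave conflicting results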
KCC2 ouabain = modulates human KCC2 on retest with ouabain | hit rate 48% among 3,700 | raw Tl+ flux slope (below DMSO = inhibition, above = activation) at 10 µM | AID 1717 | HEK293-KCC2, thallium flux FluoZin2 fluorescence; bidirectional: low = inhibitor, high = activator | shares compounds with KCC2 mod;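 active = thallium flux slope beyond 3 SD from same-plate DMSO control mean in most replicates, usually higher, sometimes lower; inconclusive = repeat tests gave conflicting results; inactive = no significant difference from controls in most replicates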;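 also: slope of initial-normalized fluorescence between seconds 10 and 20 after thallium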
HEK counter2 = parental HEK flux effect, counter-screen 2 | HEK293 parental, thallium flux FluoZin-2 fluorescence slope | shares compounds with KCC2 mod | thallium flux slope at 10 µM | hit rate 33% among 3,700 | AID 1718;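 active = thallium flux slope above the same plate's solvent-control mean plus 3 SD in both duplicate wells; inconclusive = duplicate wells that disagreed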;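 also: run without ouabain in cells lacking the KCC2 cotransporter; slope of fluorescence scaled to its starting value between 10 and 20 s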
Active calls of the source: *; i = inactive; u = inconclusive; x = no result shown. An excerpt weighted towards active compounds, which were near 4.1% of everything screened.

SMILES | Autophagy HCS | KCC2 mod | DTT redox prof | ROMK primary | Dynein transport | KCC2 secondary | KCC2 bumet counter | KCC2 secondary2 | HEK counter1 | KCC2 ouabain | HEK counter2
COc1ccccc1C(=O)N/N=C/c1ccc(Cl)s1 | i | -1.9 | 0 | -0.47 | -0.84 | x | x | x | x | x | x
CC(C)c1cccc(OCCCCN(C)C)c1 | i | 0.19 | -1 | -0.0014 | -0.44 | x | x | x | x | x | x
O=C1OCCC1Sc1ncnc2sc3c(c12)CCC3 (stereo unspecified) | i | 3.3* | 2 | 0.009 | -0.5 | 0.0055 | 0.024* | u | 0.018* | u | 0.018*
CSc1nnc(-c2cnccn2)n1CCCN1CCCC1=O | i | 8.2* | 0 | 0.7 | 0.71 | 0.0073 | 0.0043 | 0.032 | 0.0074 | 0.02 | 0.01
CC(C)C(CCNC(=O)CC(Cc1ccccc1)c1ccco1)c1ccco1 (stereo unspecified) | i | -4.5* | 7 | x | -0.91 | u | 0.005 | u | u | 0.016* | 0.0095
CC(C)c1ccc(OCC(=O)Nc2cccc(C(=O)Nc3ccccc3C(=O)O)c2)cc1 | i | -5* | -1 | 0.055 | 1.7 | 0.0082 | 0.0055 | 0.033 | 0.0057* | 0.016* | 0.0097
C=CCSC(=S)NC1CCS(=O)(=O)C1 (stereo unspecified) | i | -0.082 | 0 | 0.53 | -2.7 | x | x | x | x | x | x
Cc1ccc(Oc2ccc(-c3nnc(-c4ccccc4)o3)cc2[N+](=O)[O-])cc1C | i | 1.4 | 2 | x | -0.15 | x | x | x | x | x | x
Cc1c(C(=O)N(C)C)sc2nc(-c3ccccn3)[nH]c(=O)c12 | i | 0.22 | 1 | -0.46 | -0.035 | x | x | x | x | x | x
COCCN(C(=O)CNC(=O)c1cccs1)C(C(=O)NC1CCCCC1)c1ccco1 (stereo unspecified) | i | x | 0 | -0.031 | 0.23 | 0.007 | 0.0041 | 0.034 | 0.0069 | 0.019 | 0.011
C(=C\c1ccccc1)/CSc1nnc(-c2ccccc2)n1Cc1ccco1 | i | -2.9 | 2 | x | 0.3 | 0.016 | u | 0.023* | 0.0042* | 0.013* | 0.0074*
Cc1cc(C)c(NC(=O)CN(c2ccccc2)S(=O)(=O)N(C)C)c(C)c1 | i | 5.2* | 1 | 0.0074 | -0.5 | 0.0092 | 0.0052 | 0.034 | 0.0069 | 0.021 | 0.01
Cn1c(SCC(=O)NNC(=O)Cc2ccccc2)nnc1-c1ccccc1 | i | 0.9 | 0 | 1.5 | 0.86 | x | x | x | x | x | x
Cc1cc(-c2n[nH]c(=S)n2/N=C/c2cccs2)n[nH]1 | i | 0.74 | 0 | x | -0.22 | x | x | x | x | x | x
Cc1ccccc1NCC(=O)N/N=C/c1ccc([N+](=O)[O-])cc1 | i | -5.8* | 0 | -1.3 | 0.63 | 0.0075 | 0.0049 | u | 0.008 | 0.018 | 0.0099
Cc1c(NC(=O)Nc2ccc(Cl)cc2)c(=O)n(-c2ccccc2)n1C | i | x | 0 | x | -1.4 | x | x | x | x | x | x
O=C(OC1CCc2ccccc2C1=O)c1ccccc1O (stereo unspecified) | i | -3.8* | 8 | x | 0.59 | 0.0087 | u | 0.027* | 0.0075 | 0.013* | 0.011
CN(C)Cc1c(O)ccc2occ(C(=O)c3ccccc3)c12 | i | -0.22 | 1 | x | -0.71 | x | x | x | x | x | x
COc1cc(OC)cc(C(=O)NC(=S)NCCc2ccccc2)c1 | i | x | 2 | x | 0.052 | x | x | x | x | x | x
CC(C)c1ccc(C(=O)N(c2ccccn2)C(C)c2ccco2)cc1 (stereo unspecified) | i | -0.25 | 1 | x | 0.14 | x | x | x | x | x | x
Cn1c(CNc2cccc(C(F)(F)F)c2)n[nH]c1=S | i | -4* | -1 | -0.76 | -0.8 | 0.0058 | 0.0049 | 0.025* | 0.0071 | u | 0.01
NNC(=O)Cn1c(SCc2ccccc2)nc2ccccc21 | i | -3.3* | 0 | -0.083 | 0.47 | 0.0074 | 0.0045 | 0.03 | 0.0074 | 0.018 | 0.0099
CC(C)c1ccc(N=C2N=C(N)c3ccccc32)cc1 | x | -1.8 | x | x | -0.99 | x | x | x | x | x | x
CCNS(=O)(=O)c1ccc2c3c(cccc13)C(=O)N2 | i | -1.1 | 0 | 0.086 | 0.64 | x | x | x | x | x | x
S=C(NCCc1ccccc1)N/N=C/c1c(Cl)cccc1Cl | i | 7.9* | 2 | -0.64 | -0.051 | u | 0.019* | u | 0.015* | 0.032* | 0.017*
SMILES | Autophagy HCS | KCC2 mod | DTT redox prof | ROMK primary | Dynein transport | KCC2 secondary | KCC2 bumet counter | KCC2 secondary2 | HEK counter1 | KCC2 ouabain | HEK counter2
COC(=O)c1ccc(C2c3c(oc4ccccc4c3=O)C(=O)N2CCCN2CCOCC2)cc1 (stereo unspecified) | i | -4.5* | -1 | x | -2 | 0.0052 | 0.0061* | 0.029 | 0.008 | 0.019 | 0.011
O=C1/C(=C/c2cccnc2)CCc2c1[nH]c1ccccc21 | i | x | -1 | x | -0.56 | x | x | x | x | x | x
CC/C(=N\NC(=S)Nc1cccc(C)c1)c1ccccc1 | i | 34* | 0 | 0.19 | -0.42 | 0.021* | 0.1* | 0.038 | u | 0.067* | 0.028*
O=C(NNC(=O)c1cccc(-n2cnnn2)c1)c1ccccc1 | i | 0.83 | 0 | -0.93 | 0.85 | x | x | x | x | x | x
O=C(Nc1nc2c(s1)CN(Cc1ccccc1)CC2)c1cccc(S(=O)(=O)N2CCc3ccccc32)c1 | i | 3.4* | 3 | x | -1 | 0.0045* | 0.0015* | 0.021* | 0.0051* | 0.013* | 0.0079*
CSC1=NSC2=NC(=O)/C(=C/c3coc4ccccc4c3=O)C(=N)N12 | i | i | 0 | x | 0.62 | x | x | x | x | x | x
Cc1ccc(C(=O)CSc2nnc3c4ccccc4nc(C(C)(C)C)n23)cc1 | i | 16* | 0 | -0.099 | -0.65 | 0.014* | 0.043* | 0.031 | 0.019* | 0.032* | 0.012*
Cc1ccc(/C=C2\SC(=S)N(/N=C/c3cc([N+](=O)[O-])ccc3O)C2=O)o1 | i | 3.8* | 0 | 1.5 | 0.3 | 0.01 | 0.013* | 0.031 | 0.0096* | 0.028* | 0.01
CC1CCCC(NC(=O)CCn2c(=S)oc3ccccc32)C1C (stereo unspecified) | x | -0.84 | x | -0.075 | -0.91 | 0.0085 | 0.0068 | 0.032 | 0.0074 | 0.022 | u
CC(C)c1onc(C(=O)N2CCN(Cc3ccccc3)CC2)c1[N+](=O)[O-] | i | -4.9* | 1 | -0.34 | 1.4 | 0.0089 | 0.006 | 0.028* | 0.0077 | 0.015* | 0.0099

Source: PubChem BioAssay (several laboratories)
